Results from different studies.
Compare with care: the assays were run in different laboratories.
Cell line: A549
Observed: cell growth or viability

OC1CCN(c2ccc(/C=N/NC(=S)Nc3ccc(Cl)cc3)cc2)CC1 has an IC50 of 2.92 µM (MTT; 24 h).
With O=C(NCCc1ccccc1)Nc1nc2cc(-c3ccc4ncn(CCN5CCOCC5)c(=O)c4c3)ccc2s1 the IC50 was 4.92 µM (MTT; 72 h).
The IC50 of NNc1nc2c(Cl)cc(Cl)cc2c(=O)n1-c1ccc(Cl)cc1 is reported as 25.9 µM (MTT; 48 h).
O=C(Nc1cccc(F)c1)Nc1nc2cc(-c3ccc4ncn(CCN5CCOCC5)c(=O)c4c3)ccc2s1 has an IC50 of > 20 µM (MTT; 72 h).
The IC50 of Cc1cc(NS(=O)(=O)c2ccc(NC(=O)/C(C#N)=C/c3ccc(N4CCCC4)cc3)cc2)no1 is reported as 180 µM (MTT; 48 h).
COc1cccc(NC(=O)Nc2nc3cc(-c4ccc5ncn(CCN(C)C)c(=O)c5c4)ccc3s2)c1 gave an IC50 of 0.91 µM (MTT; 72 h).
With NNc1nc2ccc(Br)cc2c(=O)n1-c1ccccc1 the IC50 was 53.5 µM (MTT; 48 h).
For O=C(N[C@@H](CSCc1nc2cc([N+](=O)[O-])ccc2[nH]1)C(=O)NO)c1ccccc1, the IC50 was < 500 µM (MTT; 48 h).
CCCCC(=O)Nc1ccc(-c2ccc3ncn(CCCC)c(=O)c3c2)cn1 has an IC50 of 0.87 µM (CCK-8; 72 h).
The IC50 of COc1ccc(NC(=O)Nc2nc3cc(-c4ccc5ncn(Cc6ccccc6)c(=O)c5c4)ccc3s2)cc1 is reported as 2.75 µM (MTT; 72 h).
CNC(=O)c1cc(Oc2ccc(NC(=O)Nc3ccc(Cl)c(C(F)(F)F)c3)cc2)ccn1 has an IC50 of 12.2 µM (MTT; 48 h).
CN(C)c1ccc(CNc2ccc(C(=O)O)cc2)cc1 gave an IC50 of > 100 µM (resazurin; 72 h).
With S=C(N/N=C/c1cccc2cc3ccccc3nc12)Nc1ccccc1 the IC50 was > 50 µM (MTT; 48 h).
The IC50 of Cc1cc(NS(=O)(=O)c2ccc(NC(=O)/C(C#N)=C/c3ccc(N4CCOCC4)cc3)cc2)no1 is reported as 109 µM (MTT; 48 h).
The IC50 of COc1cc(CNc2ccc(C(=O)O)cc2)cc(OC)c1O is reported as > 100 µM (resazurin; 72 h).
C[C@@H]1C[C@H]2[C@@H]3CCC4=CC(=O)C=C[C@]4(C)[C@@]3(F)[C@@H](O)C[C@]2(C)[C@@]1(O)C(=O)CO has an IC50 of 348 µM (MTT; 48 h).
The IC50 of O=C(O)c1ccc(NCc2ccccc2)cc1 is reported as > 100 µM (resazurin; 72 h).
O=C(Nc1ccc(Br)cc1)Nc1nc2cc(-c3ccc4ncn(Cc5ccccc5)c(=O)c4c3)ccc2s1 has an IC50 of > 20 µM (MTT; 72 h).
The IC50 of CC(C)c1ccc(/C=C2\N=C(SCC(=O)O)N(c3ccccc3)C2=O)cc1 is reported as 57.4 mg/L (MTT).
For O=C(Cn1cc(COc2ncnc3[nH]cnc23)nn1)NCc1ccc(Cl)cc1, the IC50 was 15.3 µM (MTT).
CC1CCC(C(C)C)C(OC2=C(Cl)C(=O)c3ccccc3C2=O)C1 (stereo not drawn) gave an IC50 of > 50 mg/L (MTT; 24 h).
CC(=NNC(=O)c1cc(-c2ccccc2)n(-c2ccc(S(N)(=O)=O)cc2)n1)c1ccc(C)cc1 has an IC50 of 11.1 µM (fluorescence; 48 h).
The IC50 of O=C(C=Cc1cccs1)c1ccc(OCCOc2ccc(C(=O)C=Cc3cccs3)cc2)cc1 is reported as 42 µM (MTT; 48 h).
With COC(=O)c1cc(C(C)=NNc2nc(-c3cccc4cc[nH]c34)cs2)ccc1O the IC50 was 92.3 µM (MTT; 96 h).
N=C(N)c1ccc(OCCCCCOc2ccc(C(=N)N)cc2)cc1 gave an IC50 of 12.8 µM (ATP luminescence; 72 h).
With CCCC(=O)Nc1ccc(-c2ccc3ncn(Cc4ccc(C)cc4)c(=O)c3c2)cn1 the IC50 was > 10 µM (CCK-8; 72 h).
The IC50 of NS(=O)(=O)c1ccc(-n2nc(-c3nnc(S)o3)cc2-c2ccccc2)cc1 is reported as 26.9 µM (fluorescence; 48 h).
CCCC(C)C(=O)Nc1ccc(-c2ccc3ncn(CCC)c(=O)c3c2)cn1 (stereo not drawn) has an IC50 of 9.85 µM (CCK-8; 72 h).
For COc1cccc(NC(=O)Nc2nc3cc(-c4ccc5ncn(CCN6CCOCC6)c(=O)c5c4)ccc3s2)c1, the IC50 was 1.14 µM (MTT; 72 h).
NNc1nc2c(Cl)cc(Cl)cc2c(=O)n1-c1ccc(F)cc1 gave an IC50 of 80 µM (MTT; 48 h).
The IC50 of C(=N\Nc1cc(N/N=C/c2ccc3ccccc3n2)nc(-c2ccccc2)n1)/c1ccc2ccccc2n1 is reported as 7.32 µM (MTT; 48 h).
Fc1ccc(NC(=S)N/N=C/c2cccc3cc4ccccc4nc23)cc1 gave an IC50 of > 50 µM (MTT; 48 h).
For CN1CCc2c(c3ccccc3n2Cc2ccc(C(=O)NO)cc2)C1, the IC50 was 27.8 µM (CCK-8; 48 h).
With CC(=O)c1c(O)c2ccccc2oc1=O the IC50 was 29.2 µM (MTT; 48 h).
With O=C(Nc1cc(C(F)(F)F)cc(C(F)(F)F)c1)Nc1nc2cc(-c3ccc4ncn(Cc5ccccc5)c(=O)c4c3)ccc2s1 the IC50 was 5.37 µM (MTT; 72 h).
The IC50 of CC(C)[C@H](NC(=O)[C@H](Cc1c[nH]c2ccccc12)NC(=O)[C@H](Cc1c[nH]cn1)NC(=O)[C@H](CCCNC(=N)N)NC(=O)[C@H](CCCNC(=N)N)NC(=O)[C@H](Cc1c[nH]c2ccccc12)NC(=O)[C@H](Cc1c[nH]c2ccccc12)NC(=O)[C@H](Cc1c[nH]cn1)NC(=O)[C@H](Cc1c[nH]c2ccccc12)NC(=O)[C@H](CCCNC(=N)N)NC(=O)[C@@H](N)CCCCN)C(=O)N[C@H](C(=O)N[C@@H](Cc1c[nH]c2ccccc12)C(N)=O)C(C)C is reported as 106 µM (MTT; 24 h).
The IC50 of CCCn1cnc2ccc(-c3ccc(NC(=O)CC4CCC4)nc3)cc2c1=O is reported as > 10 µM (CCK-8; 72 h).
CC(C)[C@@H]1NC(=O)[C@@H](CCCNC(=N)N)NC(=O)[C@H]([C@@H](C)O)NC(=O)[C@@H](CCCN)NC(=O)[C@H](Cc2ccc(O)cc2)NC(=O)[C@@H](Cc2ccccc2)NC1=O has an IC50 of > 100 µM (ATP luminescence).
CCCn1cnc2ccc(-c3ccc(NC(=O)CC)nc3)cc2c1=O gave an IC50 of 2.35 µM (CCK-8; 72 h).
With COc1cccc(CNc2ccc(C(=O)O)cc2)c1O the IC50 was > 100 µM (resazurin; 72 h).
COc1cccc2c1C(=O)c1c(O)c3c(c(O)c1C2=O)C[C@@](O)(C(=O)CO)C[C@@H]3O[C@H]1C[C@H](N)[C@H](O)[C@H](C)O1 gave an IC50 of 0.236 µM (96 h).
The IC50 of C/C(=N\C1CCCCC1/N=C(\C)c1c(O)c2ccccc2oc1=O)c1c(O)c2ccccc2oc1=O (stereo not drawn) is reported as 6.56 µM (MTT; 48 h).
CCCCC(=O)Nc1cc(C)c(-c2ccc3ncn(CCC)c(=O)c3c2)cn1 gave an IC50 of > 10 µM (CCK-8; 72 h).
With NS(=O)(=O)c1ccc(-n2nc(C(=O)NN=Cc3ccc(O)cc3)cc2-c2ccccc2)cc1 the IC50 was 7.9 µM (fluorescence; 48 h).
OC1CCN(c2ccc(/C=N/NC(=S)Nc3ccccc3)cc2)CC1 gave an IC50 of 3.77 µM (MTT; 24 h).
For O=C(Nc1ccc(-c2ccc3ncn(Cc4ccccc4)c(=O)c3c2)cn1)C1CCC1, the IC50 was > 10 µM (CCK-8; 72 h).
With COc1cccc(CNc2ccc(C(=O)O)cc2)c1 the IC50 was > 100 µM (resazurin; 72 h).
With C/C(=N\NC(=O)/N=C(\C)c1c(O)c2ccccc2oc1=O)c1c(O)c2ccccc2oc1=O the IC50 was 20.8 µM (MTT; 48 h).
O=C(Nc1ccc(Cl)cc1)Nc1nc2cc(-c3ccc4ncn(CCN5CCOCC5)c(=O)c4c3)ccc2s1 gave an IC50 of > 20 µM (MTT; 72 h).
The IC50 of Cc1ccc(CNC(=S)N/N=C/c2ccc(N3CCC(O)CC3)cc2)cc1 is reported as 3.28 µM (MTT; 24 h).
For CC#CCn1cnc2ccc(-c3ccc(NC(=O)CCCC)nc3)cc2c1=O, the IC50 was > 10 µM (CCK-8; 72 h).
